Compound activity: PubChem, several laboratories
An excerpt weighted towards active compounds, which were near 4.2% of everything screened.
hERG protect: shields human hERG channel from block by proarrhythmic agents; AID 1511; Q12809; CHO-hERG, FluxOR thallium flux, dofetilide IC70 present; activation (rescue from dofetilide block), less the hit threshold, % at 10 µM; 0.51% of 310,000 active;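 active = activation above the mean of controls blocked by dofetilide plus 5 SD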;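 also: thallium influx through hERG after potassium depolarization seen as dye fluorescence rise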
SUMO Mot1 rescue: SUMOylation pathway inhibition by Mot1-301 growth rescue; S. cerevisiae Mot1-301 growth rescue, ATP luminescence, 38.5C; percent above DMSO median, 100 means doubled; growth rescue, % at 18.8 µM; 1% of 320,000 active; AID 2716;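 active = every valid replicate shows activation above 250% relative to neutral control wells; inactive = the rest, any valid replicate at or below 250%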
KCNQ1 pot: human KCNQ1 channel potentiation or activation; P51787; CHO-K1 KCNQ1, thallium flux FluxOR fluorescence; stronger effect = higher value; B-score at 10 µM; 0.35% of 310,000 active;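 active = fluorescence ratio B-score, a plate-corrected score, at least three library SD, with initial intensity B-score within 5 SD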
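Test system: CHO-K1 cells stably expressing KCNQ1 / Medium: assay buffer / Also added: depolarizing K+/Tl+ stimulus, K2SO4 and Tl2SO4 each 12.5 mM in 5x stock / Incubation: 90 min dye loading and 20 min compound exposure, both at room temperature / Signal: thallium influx via FluxOR fluorescence, kinetic imaging / Evaluation: B score of baseline-normalized fluorescence ratio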
Cl transport mod: KCC2 (human) Cl- transport modulation; Q9H2X9; KCC2 cells, thallium flux FluoZin-2 fluorescence; B-score of Tl+ flux slope (higher = more flux/activation; lower = inhibition) at 10 µM; 2.2% of 190,000 active;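 active = thallium flux slope and its plate-corrected score both differing from the plate sample mean at a set confidence after two filtering rounds, in either direction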;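 also: slope of fluorescence scaled to starting intensity during 10 to 20 s after thallium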
KCNQ1 inh: inhibitors of human KCNQ1 potassium channel; CHO-K1 KCNQ1, FluxOR thallium flux fluorescence; stronger effect = higher value; P51787; B-score at 10 µM; 1.3% of 310,000 active; AID 2642;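 active = compounds whose thallium flux B-score, printed positive for inhibition, exceeds three library SD while starting fluorescence stays within three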;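 also: channel opened by potassium depolarization with thallium stimulus after 20 min compound exposure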
AI-2 QS modul: modulators of Vibrio harveyi AI-2 quorum sensing system; Vibrio harveyi JMH597 AI-2 luminescence/OD600 ratio, 9 h; stronger effect = lower value; strain lacks LuxN and CqsS sensors; 0 = neutral-control median; activity change, % at 7.5 µM; 0.4% of 300,000 active; AID 2094; in the data active = activity change below about -75%, passing the limit was not always enough; inconclusive = no clear call, values can overlap the other calls;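 also: luminescence divided by OD600 gain over 9 h not by final OD600 alone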
KCC2 secondary: KCC2 (human) modulation, secondary assay. shares compounds with Cl transport mod. HEK293-KCC2, thallium flux, FluoZin2 fluorescence; stronger effect = higher value. normalised thallium flux (F/F0 slope) at 10 µM. 15% of 3,700 active. AID 1713;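 active = thallium flux slope above the same plate's solvent-only control mean plus 3 SD; inconclusive = the two replicate wells disagree; inactive = no significant difference from solvent-only control wells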
KCC2 bumet counter: bumetanide-insensitive thallium flux in KCC2 cells with ouabain, counter-screen | shares compounds with Cl transport mod | HEK293-KCC2 + bumetanide/ouabain, thallium flux FluoZin2; stronger effect = higher value | normalized thallium flux at 10 µM | 49% of 3,700 active;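 active = thallium entry rate above the same plate's blocked-transporter control wells by more than 3 SD; inconclusive = the two repeat wells disagree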;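 also: raw slope of fluorescence over initial fluorescence between 10 and 20 s after thallium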
KCC2 secondary2: KCC2 (human) modulation, second secondary assay; HEK293-KCC2, thallium flux FluoZin2 fluorescence; actives lie on both sides; F/F0 rise rate, 10–20 s post-thallium; shares compounds with Cl transport mod; 23% of 3,700 active; normalized thallium flux at 10 µM;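 active = thallium flux slope more than 3 SD above or below the plate's solvent-only control mean, mostly below; inconclusive = the two repeat wells disagreed; inactive = no significant shift from solvent-only controls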
HEK counter1: parental HEK flux effect, counter-screen. shares compounds with Cl transport mod. HEK293 parental cells, thallium flux FluoZin2, ouabain; baseline-ratio fluorescence slope, 10–20 s after thallium. 46% of 3,700 active. thallium flux rate (normalised fluorescence) at 10 µM. AID 1716;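 active = thallium flux rate significantly above the same plate's solvent-only control wells, beyond their mean plus 3 SD; inconclusive = the two replicate wells gave conflicting results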
KCC2 ouabain: KCC2 (human) modulation, ouabain retest. shares compounds with Cl transport mod. HEK293-KCC2, thallium flux FluoZin2 fluorescence; bidirectional: low = inhibitor, high = activator. raw Tl+ flux slope (below DMSO = inhibition, above = activation) at 10 µM. 48% of 3,700 active;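 active = thallium flux slope beyond 3 SD from same-plate DMSO control mean in most replicates, usually higher, sometimes lower; inconclusive = repeat tests gave conflicting results; inactive = no significant difference from controls in most replicates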;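 also: slope of initial-normalized fluorescence between seconds 10 and 20 after thallium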
HEK counter2: acts in parental HEK cells, second KCC2 counter-screen. shares compounds with Cl transport mod. HEK293 parental, thallium flux FluoZin-2 fluorescence slope. thallium flux slope at 10 µM. 33% of 3,700 active;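 active = thallium flux slope above the same plate's solvent-control mean plus 3 SD in both duplicate wells; inconclusive = duplicate wells that disagreed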;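 also: run without ouabain in cells lacking the KCC2 cotransporter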
Of the large screens only hits and unclear results are named; the others gave an inactive call (follow-up assays come after a bar, where shown).

O=C1C2C3CC(C(Br)C3Br)C2C(=O)N1c1nccs1 (stereo not drawn)	none (no result: Cl transport mod)
Cc1cccc(C)c1Nc1nnc(SCC(=O)c2ccc3c(c2)NC(=O)CO3)s1	Cl transport mod -3.8 | KCC2 secondary inactive | KCC2 bumet counter inactive | KCC2 secondary2 inactive | HEK counter1 inactive | KCC2 ouabain 0.019 | HEK counter2 inactive
CCc1ccc(Nc2nnc(SCC(=O)NC(=O)c3cccn3C)s2)cc1	Cl transport mod -4.9 | KCC2 secondary inactive | KCC2 bumet counter inactive | KCC2 secondary2 0.025 | HEK counter1 inconclusive | KCC2 ouabain 0.012 | HEK counter2 inactive
O=C(CN(Cc1ccc(Cl)cc1)S(=O)(=O)c1ccccc1)NCC1CCCO1 (stereo not drawn)	none (no result: Cl transport mod)
C=C(C)Cn1c(N2CCC(Cc3ccccc3)CC2)nc2c1c(=O)[nH]c(=O)n2C	Cl transport mod -3.6 | KCC2 secondary inactive | KCC2 bumet counter 0.0059 | KCC2 secondary2 0.024 | HEK counter1 inactive | KCC2 ouabain 0.016 | HEK counter2 inactive
C[C@H](NS(=O)(=O)c1ccc2c(c1)OCCCO2)C(=O)N1CCN(Cc2ccc(C#N)cc2)CC1	none (no result: hERG protect, KCNQ1 pot, Cl transport mod, KCNQ1 inh, AI-2 QS modul)
Cc1sc2ncnc(SCC(=O)NC(=O)c3cccn3C)c2c1C	KCNQ1 pot 11, Cl transport mod 59 | KCC2 secondary 0.039 | KCC2 bumet counter 0.13 | KCC2 secondary2 0.045 | HEK counter1 0.072 | KCC2 ouabain 0.072 | HEK counter2 0.029
COC(=O)C1=C(C(=O)OC)[C@@H]2N(Cc3ccccc3)c3ccccc3[C@@]23C[C@@H](C(=O)OC)N(C(C)=O)C3=N1	Cl transport mod -1.1 | KCC2 secondary inactive | KCC2 bumet counter inactive | KCC2 secondary2 inactive | HEK counter1 inactive | KCC2 ouabain inactive | HEK counter2 inactive
CC(C)Cn1c(SCC(=O)NC(=O)Nc2ccc3c(c2)OCCO3)nc2ccccc2c1=O	Cl transport mod 16.7 | KCC2 secondary 0.0142 | KCC2 bumet counter 0.0436 | KCC2 secondary2 inactive | HEK counter1 inconclusive | KCC2 ouabain 0.039 | HEK counter2 inconclusive
CC(=O)c1c(C)[nH]c(C(=O)Nc2ccc(C)c(S(=O)(=O)N(C)C)c2)c1C	none (no result: Cl transport mod)
Cc1ccc(C)c(NC(=O)CN(C)C(=O)c2cc3ccccc3oc2=O)c1	none (no result: hERG protect, KCNQ1 pot, Cl transport mod, KCNQ1 inh, AI-2 QS modul)
CCCCCn1c(N2CCC(Cc3ccccc3)CC2)nc2c1c(=O)[nH]c(=O)n2C	Cl transport mod -5.5 | KCC2 secondary inactive | KCC2 bumet counter inactive | KCC2 secondary2 inactive | HEK counter1 inactive | KCC2 ouabain inactive | HEK counter2 inactive
c1cnc2ccc(C(c3nnnn3C3CCCC3)N3CCN4CCCC4C3)cc2c1 (stereo not drawn)	none
Cn1cnnc1Sc1ccc(/C=C(\CCC(=O)O)c2nc3ccccc3s2)cc1[N+](=O)[O-]	Cl transport mod -6.78 | KCC2 secondary inactive | KCC2 bumet counter inactive | KCC2 secondary2 0.0246 | HEK counter1 0.00593 | KCC2 ouabain 0.0137 | HEK counter2 inactive
Cc1cc(C(=O)OCC(=O)Nc2cc(S(=O)(=O)N3CCOCC3)ccc2Cl)c(C)o1	none (no result: Cl transport mod)
